Here are results for seven molecules from ChEMBL document CHEMBL1140695, “Endomorphin-2 with a beta-turn backbone constraint retains the potent micro-opioid receptor agonist properties” (J Med Chem, 2008).

Series [1] can be described thus: Stability in rat brain assessed as half life. It counts as ADME, tissue-based. The method, boiled down: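 Peptides incubated in rat brain homogenate lacking cerebellum. Digestion mixtures analysed by RP-HPLC; velocity constants and half-lives calculated assuming pseudo-first-order kinetics.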
The target in series [2] is Delta-type opioid receptor (Rattus norvegicus, UniProt P33533). Nature of the series: Displacement of [3H]deltorphin 2 from delta opioid receptor in Wistar rat brain after 45 mins. An outline of the steps: (§1)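 Radioligand binding on a crude membrane fraction of Wistar rat forebrain.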
On the technique in general: Displacement assays read how much labelled ligand stays bound in the presence of the test substance.

For series [3], the target named is Mu-type opioid receptor (Rattus norvegicus, UniProt P33535). The experiment in a line: Displacement of [3H]DAMGO from mu opioid receptor in Wistar rat brain after 45 mins. An outline of the steps: as §1
Series [4] deals with Mu-type opioid receptor (Rattus norvegicus) (UniProt P33535). The experiment in a line: Agonist activity at mu opioid receptor in rat brain assessed as maximal stimulation of [35S]GTP-gamma-S binding relative to basal level. It counts as functional, tissue-based. The method, boiled down:
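[35S]GTPγS binding in rat brain membrane fractions, reversal tested with naloxone 1 µM.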
A general note: GTPγS resists hydrolysis and so accumulates on activated G proteins.

Series [5] has the same target. The following applies: Brain.
For series [6], the target named is Mu-type opioid receptor (Mus musculus, UniProt P42866). Nature of the series: Agonist activity at mu opioid receptor in NMRI mouse vas deferens assessed as inhibition of electrically-stimulated muscle contraction. In kind it is functional, tissue-based. The method, boiled down:
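Mouse vas deferens preparation; agonist potency. Values are means ± S.E.M of 3–7 independent duplicate experiments.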

Series [7] concerns the target Mu-type opioid receptor (Homo sapiens) (UniProt P35372). The following applies: CHO.

Mu-type opioid receptor (Rattus norvegicus, UniProt P33535), sequence (P33535 whole entry): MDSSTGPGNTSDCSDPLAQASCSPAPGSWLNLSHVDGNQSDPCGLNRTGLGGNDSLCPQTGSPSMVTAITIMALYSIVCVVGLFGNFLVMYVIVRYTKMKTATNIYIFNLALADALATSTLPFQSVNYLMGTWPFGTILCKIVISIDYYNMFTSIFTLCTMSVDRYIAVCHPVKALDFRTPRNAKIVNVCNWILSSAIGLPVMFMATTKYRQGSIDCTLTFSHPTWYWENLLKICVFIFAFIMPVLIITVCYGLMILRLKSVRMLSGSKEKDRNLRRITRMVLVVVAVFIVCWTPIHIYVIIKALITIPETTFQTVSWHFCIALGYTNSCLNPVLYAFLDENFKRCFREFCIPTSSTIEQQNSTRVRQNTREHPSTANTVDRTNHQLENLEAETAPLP
Mu-type opioid receptor (Rattus norvegicus), sequence (P33535 whole entry): as above
Delta-type opioid receptor, sequence (P33533 whole entry): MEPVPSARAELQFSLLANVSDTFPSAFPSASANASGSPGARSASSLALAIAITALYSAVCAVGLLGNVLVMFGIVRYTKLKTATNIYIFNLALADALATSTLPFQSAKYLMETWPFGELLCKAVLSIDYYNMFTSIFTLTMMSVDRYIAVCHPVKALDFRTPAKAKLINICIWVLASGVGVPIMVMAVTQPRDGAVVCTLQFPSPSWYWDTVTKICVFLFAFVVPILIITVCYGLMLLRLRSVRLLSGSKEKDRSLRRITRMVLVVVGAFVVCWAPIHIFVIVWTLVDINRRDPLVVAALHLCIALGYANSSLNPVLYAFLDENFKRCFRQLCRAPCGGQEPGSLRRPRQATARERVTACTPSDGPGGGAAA
Mu-type opioid receptor (Homo sapiens), sequence (P35372 whole entry): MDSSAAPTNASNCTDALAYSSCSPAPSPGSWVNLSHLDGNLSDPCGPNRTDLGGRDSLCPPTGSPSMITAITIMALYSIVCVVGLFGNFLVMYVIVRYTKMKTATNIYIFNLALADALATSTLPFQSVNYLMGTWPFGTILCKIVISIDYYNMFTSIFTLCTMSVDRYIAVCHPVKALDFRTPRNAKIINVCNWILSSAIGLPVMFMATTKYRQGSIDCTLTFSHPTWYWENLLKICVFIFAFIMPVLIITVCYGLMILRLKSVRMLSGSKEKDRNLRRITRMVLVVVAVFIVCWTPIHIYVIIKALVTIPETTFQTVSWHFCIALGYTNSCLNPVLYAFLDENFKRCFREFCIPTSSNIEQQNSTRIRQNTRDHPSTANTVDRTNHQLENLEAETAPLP
Mu-type opioid receptor (Mus musculus, UniProt P42866), sequence (P42866 whole entry): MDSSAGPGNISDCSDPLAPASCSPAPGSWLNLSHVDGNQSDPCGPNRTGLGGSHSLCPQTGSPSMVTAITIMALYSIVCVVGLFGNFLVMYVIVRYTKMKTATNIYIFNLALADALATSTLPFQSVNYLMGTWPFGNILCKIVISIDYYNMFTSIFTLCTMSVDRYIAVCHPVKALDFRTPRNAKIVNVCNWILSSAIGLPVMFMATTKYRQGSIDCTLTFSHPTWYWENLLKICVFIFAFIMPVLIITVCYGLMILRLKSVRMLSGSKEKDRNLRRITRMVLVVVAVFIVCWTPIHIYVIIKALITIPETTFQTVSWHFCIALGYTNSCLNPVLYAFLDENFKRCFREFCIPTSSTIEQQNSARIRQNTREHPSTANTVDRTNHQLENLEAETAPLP

As to `NC(=O)[C@H](Cc1ccccc1)NC(=O)CN1Cc2ccccc2C[C@H](NC(=O)[C@@H](N)Cc2ccc(O)cc2)C1=O`, the half-life in series [1] was found to be 0.0117 h. The Ki is 0.778 nM in series [2] and 0.373 nM in series [3].
With `CN1CC[C@]23c4c5ccc(O)c4O[C@H]2[C@@H](O)C=C[C@H]3[C@H]1C5`, the Emax in series [4] was determined as 134%.
As to `C[C@@H](NC(=O)[C@@H](N)Cc1ccc(O)cc1)C(=O)NCC(=O)N(C)[C@@H](Cc1ccccc1)C(=O)NCCO`, the Emax in series [4] was 169%.
As to `NC(=O)[C@H](Cc1ccccc1)NC(=O)CN1Cc2ccccc2C[C@@H](NC(=O)[C@@H](N)Cc2ccc(O)cc2)C1=O`, in series [1], the half-life stood at 3.3 h. In addition, the results for the Ki in series [2] and in series [3] were 2.96 nM and 2.25 nM, respectively.
Take `NC(=O)[C@H](Cc1ccccc1)NC(=O)[C@H](Cc1ccccc1)NC(=O)[C@@H]1CCCN1C(=O)[C@@H](N)Cc1ccc(O)cc1` [ENDOMORPHIN 2]: the half-life in series [1] came to 0.0633 h.
For the molecule `NC(=O)[C@H](Cc1ccccc1)NC(=O)CN1Cc2ccccc2C[C@@]2(CCCN2C(=O)[C@@H](N)Cc2ccc(O)cc2)C1=O`, the half-life in series [1] was > 24 h. In addition, the Ki was 2.31 nM in series [2] and 8.73 nM in series [3].
In the case of `NC(=O)[C@H](Cc1ccccc1)NC(=O)CN1Cc2ccccc2C[C@]2(CCCN2C(=O)[C@@H](N)Cc2ccc(O)cc2)C1=O`, the Emax in series [4] was determined as 134%. The Log10ED50 came out at 6.74 in series [5] and 6.88 in series [7]. Also, the IC50 in series [6] worked out at 49.8 nM. The half-life in series [1] was > 24 h. In addition, the Ki was > 10 nM in series [2] and 0.0293 nM in series [3].

A word on the half-life: it is the time needed for the level to fall by half in the phase considered. For orientation: Ki means a measure of affinity in units of concentration, obtained from inhibition or displacement. Read a high Ki as lower affinity. In general, Emax refers to the greatest response seen or fitted, relative to the assay's reference. Usually IC50 stands for the point on the concentration scale where inhibition reaches its midpoint.
